Assay results from ChEMBL document CHEMBL1144887, “Indanylidenes. 1. Design and synthesis of (E)-2-(4,6-difluoro-1-indanylidene)acetamide, a potent, centrally acting muscle relaxant with antiinflammatory and analgesic activity” (J Med Chem, 2003).

Tests used:
Mus musculus [1] = experiment: Sedation caused by oral administration was estimated using rotarod (RR) assay.; assay type: functional
In short: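 Mouse rotorod test for sedation, oral dosing, generally at a minimum of three doses with N = 6 animals per dose group.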

Mus musculus [2] = organism: Mus musculus; experiment: Ratio of rotarod to straub tail activity, which indicates the dose exhibiting muscle relaxant activity versus that producing sedation; assay type: functional
In short: (§1)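 Ratio of rotorod ED50 (po) to Straub tail ED50 (po), both measured in mice with oral dosing. Indicates separation between the muscle-relaxant dose and the sedating dose.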

Mus musculus [3] = experiment: Effective dose required for muscle relaxation by intraperitoneal administration in mouse using Straub-tail (ST) assay; assay type: functional; conditions: ip
In short: (§2)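 Mouse morphine-induced Straub tail assay, scoring inhibition of sacro-coccygeus dorsalis contraction. Dosed ip or po, generally at a minimum of three doses with N = 6 animals per dose group.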

Mus musculus [4] = experiment: Effective dose required for muscle relaxation by oral administration in mouse using Straub-tail (ST) assay.; assay type: functional; in short: as §2
Rattus norvegicus [5] = experiment: Effective dose required for analgesic activity by trypsin-induced hyperalgesia assay at 20 mg/kg by oral administration in rats; assay type: functional
In short: (§3)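 Rat trypsin-induced hyperalgesia (mild analgesia) with oral dosing. ED50 reported in mg/kg po. Each compound tested two or three times; average variation approximately 5%.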

Rattus norvegicus [6] = experiment: Percent inhibition for analgesic activity by trypsin-induced hyperalgesia assay at 20 mg/kg by oral administration in rats.; assay type: functional
In short: (§4)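 Rat trypsin-induced hyperalgesia (mild analgesia). Percent inhibition at a single oral dose of 20 mg/kg. Each compound tested two or three times; average variation approximately 5%.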

Mus musculus [7] = experiment: (§5) Percent effect profile muscle relaxation at 100 mg/kg by intraperitoneal administration in mouse using Straub-tail (ST) assay; assay type: functional; conditions: ip
In short: (§6)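 Mouse morphine-induced Straub tail assay, scoring inhibition of sacro-coccygeus dorsalis contraction. Single ip dose of 100 mg/kg; percent effect reported. Compounds above 50% inhibition were then tested orally.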

Rattus norvegicus [8] = experiment: Antiinflammatory activity in cells using Carrageenan pleurisy assay by oral administration; assay type: functional
In short: (§7)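 Rat carrageenan pleurisy, 3 h. Compounds given orally, with separate read-outs for pleural cell counts and edema. ED50 reported in mg/kg po. Each compound tested two or three times; average variation approximately 10%.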

Rattus norvegicus [9] = experiment: Antiinflammatory activity in edema by Carrageenan pleurisy assay by oral administration; assay type: functional; in short: as §7
Mus musculus [10] = experiment: as §5; assay type: functional; conditions: ip; in short: as §6; remark: listed apart in the source
[11] = Effective dose required to produce analgesic activity in the adjuvant arthritis hyperalgesia assay by oral administration; assay type: functional
[12] = Effective dose required to produce analgesic activity in the phalanges algesia assay by oral administration; assay type: functional
[13] = Effective dose required to produce analgesic activity in the trypsin hyperalgesia assay by oral administration; assay type: functional; in short: as §3
Rattus norvegicus [14] = experiment: Percent inhibition for analgesic activity by trypsin-induced hyperalgesia assay at 20 mg/kg by oral administration in rats; ND is no data.; assay type: functional; in short: as §4
Mus musculus [15] = organism: Mus musculus; experiment: Ratio of rotarod to Straub-tail activity, which indicates the dose exhibiting muscle relaxant activity versus that producing sedation.; assay type: functional; in short: as §1
[16] = biological target: T1, Amine oxidase [flavin-containing] A (Homo sapiens, UniProt P21397); experiment: Inhibitory concentration against Monoamine oxidase A (MAO-A)
T1 sequence (P21397 whole entry): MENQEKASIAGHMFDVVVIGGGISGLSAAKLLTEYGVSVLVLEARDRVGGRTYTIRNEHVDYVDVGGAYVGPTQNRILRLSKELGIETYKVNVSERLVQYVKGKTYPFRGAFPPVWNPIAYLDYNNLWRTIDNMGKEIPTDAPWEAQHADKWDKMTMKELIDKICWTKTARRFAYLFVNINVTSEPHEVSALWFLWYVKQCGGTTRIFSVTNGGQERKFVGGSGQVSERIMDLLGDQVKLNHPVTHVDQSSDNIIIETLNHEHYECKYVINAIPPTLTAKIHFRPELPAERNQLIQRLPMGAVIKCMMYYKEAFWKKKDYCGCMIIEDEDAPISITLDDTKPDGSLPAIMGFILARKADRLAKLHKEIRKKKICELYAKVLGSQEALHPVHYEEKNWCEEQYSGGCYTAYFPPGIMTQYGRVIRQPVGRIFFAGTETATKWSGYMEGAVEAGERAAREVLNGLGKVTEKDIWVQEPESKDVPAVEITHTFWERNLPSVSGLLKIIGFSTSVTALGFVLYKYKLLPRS

Rattus norvegicus [17] = experiment: Effective dose required for sedation in Wistar rats evaluated by loss of righting reflex by oral administration; assay type: functional
In short: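 Sedation in Wistar rats scored as loss of righting reflex (ability to stay upright) after oral dosing. ED50 reported in mg/kg po.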

Rattus norvegicus [18] = experiment: Antiinflammatory activity in cells by Carrageenan pleurisy assay by oral administration; assay type: functional; in short: as §7
Mus musculus [19] = organism: Mus musculus; experiment: Effective dose required to produce analgesic activity was measured by mouse hot plate assay; assay type: functional
Mus musculus [20] = experiment: Evaluated for sedation in mice by loss of righting reflex up to a dose of 200 mg/kg by oral administration; No loss of righting reflex; assay type: functional, organism-based; parameters: dose 200 mg/kg
Rattus norvegicus [21] = experiment: Percent inhibition for analgesic activity by trypsin-induced hyperalgesia assay at 20 mg/kg by oral administration in rats; assay type: functional; in short: as §4
[22] = biological target: T2, Amine oxidase [flavin-containing] B (Homo sapiens, UniProt P27338); experiment: Inhibitory concentration against Monoamine oxidase B (MAO-B)
T2 sequence (P27338 whole entry): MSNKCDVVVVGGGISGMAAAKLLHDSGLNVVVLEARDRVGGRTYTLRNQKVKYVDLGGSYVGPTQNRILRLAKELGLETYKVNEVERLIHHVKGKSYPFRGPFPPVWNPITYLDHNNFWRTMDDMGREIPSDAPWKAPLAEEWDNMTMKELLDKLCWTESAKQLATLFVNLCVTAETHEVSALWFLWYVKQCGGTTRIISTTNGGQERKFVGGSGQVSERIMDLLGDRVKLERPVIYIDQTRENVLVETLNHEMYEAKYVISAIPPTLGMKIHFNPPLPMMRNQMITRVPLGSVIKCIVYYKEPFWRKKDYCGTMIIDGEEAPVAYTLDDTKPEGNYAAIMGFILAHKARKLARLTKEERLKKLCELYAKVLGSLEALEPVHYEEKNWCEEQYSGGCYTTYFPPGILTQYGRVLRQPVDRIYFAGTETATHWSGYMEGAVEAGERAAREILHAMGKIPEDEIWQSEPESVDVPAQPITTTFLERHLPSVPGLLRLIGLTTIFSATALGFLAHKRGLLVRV

Rattus norvegicus [23] = experiment: Effective dose required for muscle relaxation after oral administration in Lewis rats by pull-up test
Rattus norvegicus [24] = experiment: Effective dose required for muscle relaxation after oral administration in Wistar rats by pull-up test
Rattus norvegicus [25] = experiment: Effective dose required to produce analgesic activity in the trypsin hyperalgesia assay by oral administration
Rattus norvegicus [26] = experiment: Antiinflammatory activity in cells by Carrageenan pleurisy assay by oral administration at 20 mg/kg.; assay type: functional
In short: (§8)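 Rat carrageenan pleurisy, 3 h. Single oral dose of 20 mg/kg, with separate read-outs for pleural cell counts and edema as percent inhibition. Each compound tested two or three times; average variation approximately 10%.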

Rattus norvegicus [27] = experiment: Antiinflammatory activity in edema by Carrageenan pleurisy assay by oral administration at 20 mg/kg.; assay type: functional; in short: as §8
Rattus norvegicus [28] = experiment: Antiinflammatory activity in cells by Carrageenan pleurisy assay by oral administration at 20 mg/kg; assay type: functional; in short: as §8
Rattus norvegicus [29] = experiment: Antiinflammatory activity in edema by Carrageenan pleurisy assay by oral administration at 20 mg/kg; assay type: functional; in short: as §8

SMILES	ED50 (Mus musculus [1])	ED50 (Mus musculus [4])	ED50 (Rattus norvegicus [5])	inhibition in vivo at 20 mg/kg (Rattus norvegicus [6])	inhibition in vivo at 100 mg/kg (Mus musculus [7])	ED50 (Rattus norvegicus [8])	ED50 (Rattus norvegicus [9])	inhibition in vivo at 20 mg/kg (Rattus norvegicus [21])	other results
NC(=O)/C=C1\CCc2ccccc21	164 mg/kg	108 mg/kg	9 mg/kg	88%					Ratio (Mus musculus [2]): 1.5; ED50 (Mus musculus [3]): 31 mg/kg
CN(C)C(=O)/C=C1\CCc2ccc(F)cc21		> 100 mg/kg	5 mg/kg	88%	100%	16 mg/kg	12 mg/kg		
O=C(/C=C1\CCc2ccc(F)cc21)Nc1ccccc1						8 mg/kg			inhibition in vivo at 100 mg/kg (Mus musculus [10]): 83%
COc1ccc2c3c1O[C@H]1[C@@H](O)C=C[C@H]4[C@@H](C2)N(C)CC[C@@]341 [CODEINE]									ED50 [11]: 25 mg/kg; ED50 [12]: 27 mg/kg; ED50 [13]: 33 mg/kg
Cc1ccc2c(c1)/C(=C/C(N)=O)CC2					33%				inhibition in vivo at 20 mg/kg (Rattus norvegicus [14]): 14%
NC(=O)/C=C1\CCc2ccc(Cl)cc21	221 mg/kg	98 mg/kg				27 mg/kg	33 mg/kg		Ratio (Mus musculus [15]): 2; ED50 (Mus musculus [3]): 40 mg/kg
CNC(=O)/C=C1\CCc2cc(F)c(F)cc21		96 mg/kg	9 mg/kg	100%	100%	18 mg/kg	11 mg/kg		
NC(=O)/C=C1\CCc2c(F)cc(F)cc21	138 mg/kg	69 mg/kg	4 mg/kg		100%		15 mg/kg	100%	IC50 [16]: 11 µM; ED50 (Rattus norvegicus [17]): 200 mg/kg; ED50 (Rattus norvegicus [18]): 19 mg/kg; inhibition in vivo at 100 mg/kg (Mus musculus [10]): 67%; ED50 (Mus musculus [19]): 30 mg/kg; ED50 (Mus musculus [20]): No loss of righting reflex; ED50 [11]: 21 mg/kg; ED50 [12]: 20 mg/kg; IC50 [22]: 0.2 µM; ED50 (Rattus norvegicus [23]): 18 mg/kg; ED50 (Rattus norvegicus [24]): 64 mg/kg; ED50 (Rattus norvegicus [25]): 22 mg/kg
O=C(/C=C1\CCc2ccc(F)cc21)NCc1ccccc1						16 mg/kg	8 mg/kg	8%	inhibition in vivo at 100 mg/kg (Mus musculus [10]): 17%
O=C(/C=C/c1cccc(F)c1)NC1CC1 [CINFLUMIDE]	189 mg/kg	156 mg/kg		< 20%					Ratio (Mus musculus [15]): 1.2; ED50 (Mus musculus [3]): 63 mg/kg; inhibition in vivo at 20 mg/kg (Rattus norvegicus [26]): < 20%; inhibition in vivo at 20 mg/kg (Rattus norvegicus [27]): < 20%
O=C(/C=C1\CCc2ccc(F)cc21)NC1CCCC1						14 mg/kg	11 mg/kg	6%	inhibition in vivo at 100 mg/kg (Mus musculus [10]): 0%
NC(=O)/C=C1\CCc2ccc(F)cc21	90 mg/kg	56 mg/kg	16 mg/kg	14%		21 mg/kg	20 mg/kg	60%	Ratio (Mus musculus [15]): 1.6; ED50 (Mus musculus [3]): 22 mg/kg
O=C(/C=C1\CCc2c(F)cccc21)NC1CC1		126 mg/kg			100%				inhibition in vivo at 20 mg/kg (Rattus norvegicus [28]): 29%; inhibition in vivo at 20 mg/kg (Rattus norvegicus [29]): 18%
NC(=O)/C=C1\CCc2cc(F)c(F)cc21	82 mg/kg	64 mg/kg	19 mg/kg		100%	13 mg/kg	17 mg/kg	62%	Ratio (Mus musculus [15]): 1.3
